What was measured:
Assay type in all cases: functional, cell-based
BGC-823 = test: Cytotoxicity against human BGC823 cells after 72 hrs by MTT assay; settings: BGC-823, 72 h
In short: (§1)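 Cells kept in RPMI 1640 with 10% (v/v) FBS and plated in 96-well plates. Test compounds added at dilutions of 10^-3-10² µmol/L, then incubated 72 h at 37 °C under 5% CO₂. Survival read by MTT. IC50 taken as the concentration (µmol/L) giving 50% inhibition of cell growth.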

HeLa = test: Cytotoxicity against human HeLa cells after 72 hrs by MTT assay; in short: as §1
Bel-7402 = test: Cytotoxicity against human Bel7402 cells after 72 hrs by MTT assay; settings: Bel-7402, 72 h; in short: as §1

## C[C@]12CC[C@H](O)C[C@H]1CC[C@@H]1[C@@H]2C[C@H](O)[C@]2(C)[C@@H](c3ccc(=O)oc3)CC[C@]12O
BGC-823
  IC50: 420 nM
HeLa
  IC50: 60 nM
Bel-7402
  IC50: 410 nM

## C[C@]12CC[C@H](O)C[C@H]1C[C@H](O)[C@@H]1[C@@H]2C[C@H](O)[C@]2(C)[C@@H](c3ccc(=O)oc3)CC[C@]12O
BGC-823
  IC50: 5300 nM
HeLa
  IC50: 60 nM
Bel-7402
  IC50: 2900 nM

## C[C@]12CC[C@H](O)C[C@@]1(O)C[C@H](O)[C@@H]1[C@@H]2CC[C@]2(C)[C@@H](c3ccc(=O)oc3)CC[C@]12O
HeLa
  IC50: 22 nM

## C[C@]12CC[C@H](O)C[C@H]1CC[C@@H]1[C@@H]2C[C@@H](O)[C@]2(C)[C@@H](c3ccc(=O)oc3)CC[C@]12O
BGC-823
  IC50: 31 nM
HeLa
  IC50: 7.6 nM
Bel-7402
  IC50: 26 nM

## C[C@]12CC[C@H](O)C[C@H]1CC[C@@H]1[C@@H]2CC[C@]2(C)[C@@H](c3ccc(=O)oc3)CC[C@]12O [BUFALIN]
BGC-823
  IC50: 45 nM
HeLa
  IC50: 28 nM
Bel-7402
  IC50: 7 nM

— ChEMBL document CHEMBL1158748, “Microbial hydroxylation of bufalin by Cunninghamella blakesleana and Mucor spinosus” (J Nat Prod, 2005)
